# Compounds with a hit are over-represented: about 0.58% of the library has one in this group of screens.
# TRPML3 agonist: human TRPML3 channel agonists, primary screen, cell-based, HEK293 TRPML3-YFP, Fluo-8 calcium fluorescence, 3 µM. 100% = the carbachol control signal. activation, % at 3 µM. 0.29% of 220,000 active. AID 1448, 2008;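 active = activation above its plate's cutoff, the mean activation of the plate's test wells plus 3 SD, cut at about 12% in these data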;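 also: 0% = DMSO only wells and 100% = carbachol wells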
# Target sequence (Q8TDD5 whole entry, looked up): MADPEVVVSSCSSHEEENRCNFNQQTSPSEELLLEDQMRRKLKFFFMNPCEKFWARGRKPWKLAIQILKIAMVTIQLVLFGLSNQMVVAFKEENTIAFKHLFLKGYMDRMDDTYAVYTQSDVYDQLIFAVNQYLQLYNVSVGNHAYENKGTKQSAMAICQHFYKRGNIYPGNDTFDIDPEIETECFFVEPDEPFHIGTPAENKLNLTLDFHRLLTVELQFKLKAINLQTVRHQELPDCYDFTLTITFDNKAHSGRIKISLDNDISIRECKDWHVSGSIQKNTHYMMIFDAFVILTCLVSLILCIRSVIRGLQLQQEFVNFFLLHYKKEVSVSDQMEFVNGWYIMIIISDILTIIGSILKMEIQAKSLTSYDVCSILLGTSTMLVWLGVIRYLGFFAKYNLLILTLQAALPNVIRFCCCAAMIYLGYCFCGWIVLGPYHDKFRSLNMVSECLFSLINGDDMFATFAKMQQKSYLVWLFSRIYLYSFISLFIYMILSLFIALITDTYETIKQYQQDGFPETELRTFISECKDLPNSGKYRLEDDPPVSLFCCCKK
#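 Material: HEK293 cells stably carrying human TRPML3-YFP; compound dosing: single dose, 3 µM final nominal compound, 0.3% DMSO final; incubation: 1-h 37 °C dye load, 5-s basal, 120-s post-compound reads; technique: Fluo-8 intracellular calcium fluorescence, excitation 470-495 nm, emission 515-575 nm; read-out basis: percent activation from peak-to-basal fluorescence ratio, scaled between DMSO and carbachol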
# OXTR potentiate: human OXTR potentiators, primary screen, fluorescence, CHO-OTR cells, Fluo-8 calcium; activation, % at 3 µM; Fluo-8 calcium fluorescence, potentiator mode; 0% = oxytocin EC15, 100% = EC100; AID 2445, 2010; 0.061% of 320,000 active;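 active = activation above that plate's cutoff, the mean activation of tested compounds plus 3 SD, cut at about 6.6% in these data, passing the limit was not always enough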;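 also: 100% uses oxytocin at 75 nM as the full agonist control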
#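 Assay system: CHO cell line stably expressing human OTR. Reagent: EC15 oxytocin agonist. Dosing: single dose, 3.0 µM nominal final compound concentration. Timing: compound 6 min at room temperature before oxytocin, 100 s read. Signal: kinetic Fluo-8 calcium fluorescence. Controls: oxytocin EC15 low and EC100 high.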
# OXTR agonist: human OXTR agonists, primary screen, fluorescence, CHO-OTR cells, Fluo-8 calcium. Oxytocin receptor (Homo sapiens), P30559. Fluo-8 calcium fluorescence; normalized: DMSO 0%, oxytocin 100%. activation, % at 3 µM. 0.32% of 320,000 active. AID 2435, 2010;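 active = activation above the mean of all tested compounds plus 3 SD, cutoff set per screening run, cut at about 20% in these data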;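 also: peak over basal fluorescence ratio from a 100 s FLIPR kinetic read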
# V1R ag counter: agonists of human V1a receptor, primary screen, counter-screen for OXTR agonist project, fluorescence, CHO-V1R cells. Fluo-8 calcium fluorescence, agonist mode; 0% DMSO, 100% 3 nM vasopressin. 0.25% of 320,000 active. AID 2797, 2010. activation, % at 3 µM;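 active = activation above the mean activation of all tested compounds plus 3 SD, per screening run, cut at about 20% in these data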;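 also: signal is peak over basal fluorescence ratio across a 100 second FLIPR read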
# zfTRPN1 agonist: zebrafish TRPN1 channel agonists, primary screen, cell-based, HEK293, calcium fluorescence. transient receptor potential cation channel N1 (TRPN1/NompC), Danio rerio. HEK293 zebrafish TRPN1-YFP, Fluo-8 calcium fluorescence; 100% = response to 87 µM carbachol. activation, % at 3 µM. 0.18% of 220,000 active;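 active = activation above its plate's cutoff, the mean activation of test wells on that plate plus 3 SD, cut at about 19% in these data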;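 also: 0% = DMSO alone and 100% = 87 µM carbachol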
#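 System: zebrafish TRPN1-YFP in HEK293 cells / Dosing: 3 µM single point / Timing: dye loading 1 h at 37 °C, then 30 min room temperature / Signal: Fluo-8 calcium fluorescence, excitation 470-495 nm, emission 515-575 nm / Read-out basis: percent activation from peak over basal fluorescence ratio, control-normalized / Control set: high carbachol 87 µM, low DMSO alone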
# * = called active by the depositor; · = no result shown; ! = not active in a repeat.
SMILES,TRPML3 agonist,OXTR potentiate,OXTR agonist,V1R ag counter,zfTRPN1 agonist
COc1ccc(CN(C2CCCCC2C)S(=O)(=O)c2ccc(S(=O)(=O)N(C)C)cc2)cc1OC (configuration not stated),145*,-9,2,1,39*
OC(COc1ccccc1)Cn1c2ccccc2c2ccccc21 (configuration not stated),0,3,0,0,-2
O=c1oc2c3c4c(cc2c(C(F)(F)F)c1CCN1CCOCC1)CCCN4CCC3,10,-12,34*,33*,20*
Cc1cccc(Cc2cnc(N3C(=N)SC(C)C3=O)s2)c1 (configuration not stated),2,-6,-1,0,1
CCC(Oc1cc(Cl)ccc1Cl)C(=O)NNC(=O)CCC(=O)O (configuration not stated),1,11,1,1,0
COc1ccc(N/N=C(\C#N)C(=N)N2CCCCC2)cc1,0,-8,1,-1,0
Cc1nnsc1C(=O)N/N=C/c1ccccc1,0,-4,0,2,1
CC(CCC(C)C(C)(C)C)[C@@H]1CC[C@H]2C3C[C@H](OS(O)(=S)=S)[C@H]4C[C@H](OS(O)(=S)=S)[C@@H](OS(O)(=S)=S)C[C@]4(C)[C@H]3CC[C@]12C (some centres not stated) (tested in a mixture with another compound),·,-13,58*,71*!,·
CC1=Nc2ccccc2/C1=C/c1sc(=S)n(-c2cccc(C(=O)O)c2)c1O,18*,·,·,·,20*
CCCN1C(=O)/C(=C/c2c(N3CCNC(=O)C3CC(=O)OC)nc3c(C)cccn3c2=O)SC1=S (configuration not stated),10,·,·,·,31*
CCCCOc1ccc(-c2nnn(CC(=O)Nc3ncc(CC(=O)OCC)s3)n2)cc1,0,-19,33*,27*,2
N=c1oc2c3c4c(cc2cc1C(=O)Nc1ccccc1)CCCN4CCC3,1,-21,112*,60*,3
COc1ccc(C2SCCN2C(=S)Nc2ccc(Cl)cc2)cc1 (configuration not stated),0,-13,15,9,1
Cc1cc(C)c2c(=O)n(CC(=O)Nc3ccc(Cl)cc3)sc2n1,5,-11,32*,30*,11
Cc1c(Cl)cccc1NC(=S)N(CCN(C)C)C(C)c1ccco1 (configuration not stated),0,1,0,0,1
Cc1ccc(NS(=O)(=O)c2ccc(C(=O)N3CCCCCCC3)cc2)cc1,·,-14,8,15,·
Cc1ccc(C)c(OCc2cc(C(=O)NC(c3ccccn3)C(F)(F)F)no2)c1 (configuration not stated),·,-8,3,2,·
CN(CCC#N)C(=O)COC(=O)C1c2ccccc2Oc2ccccc21,·,-2,2,1,·
COCCCNc1c2c3c(cccc3[nH]c1=O)C(=O)c1ccccc1-2,105*,-11,590*,533*,203*
COc1ccccc1Oc1ccc2c(c1)C(=O)N(CC(=O)O)C2=O,·,-2,1,0,·
CC1CCN(c2ccc3c(c2)S(=O)(=O)c2cccc(C(=O)NCc4cccc(F)c4)c2C3=O)CC1,·,-10,50*,38*,·
O=C(c1ccc(N2CCN(CCO)CC2)nc1)N1CCOCC1,1,-8,1,0,0
CCOc1ccc(-c2c(C(=O)N/N=C(\C)c3ccccc3OC)nnn2-c2nonc2N)cc1,·,-19,-1,0,·
O=C(Nc1ccccc1)Nc1ccc(Cl)c(S(=O)(=O)N2CCOCC2)c1,13*,-13,17,14,23*
O=C(CSc1nnc(Cc2cccs2)n1C1CC1)NC1CCS(=O)(=O)C1 (configuration not stated),·,6,0,0,·
O=C(NC1CCCC1)c1sc(=S)n2c1[nH]c(=O)c1ccccc12,0,-16,10,8,2
O=C(O)c1ccccc1-c1c2cc(I)c(=O)c(I)c-2oc2c(I)c(O)c(I)cc12,·,-12,232*,205*,·
COc1ccc(NC(=O)CN2C(=O)NC(C)(c3ccccc3)C2=O)c(OC)c1 (configuration not stated),·,-5,2,1,·
